Test results: ChEMBL document CHEMBL1125864, “Folate analogues. 35. Synthesis and biological evaluation of 1-deaza, 3-deaza, and bridge-elongated analogues of N10-propargyl-5,8-dideazafolic acid” (J Med Chem, 1991)

How the values were obtained:
Thymidylate synthase [1] = target: Thymidylate synthase (Homo sapiens, UniProt P04818); assay: Compound was evaluated for the inhibition of human Thymidylate Synthase; details: read-out: I50
SW480 = assay: Compound was evaluated for inhibition of tumor cell growth in SW/480 cell line; assay type: functional, cell-based; details: Homo sapiens, read-out: I50
In short: (§1)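 Cells were grown in folate-free RPMI 1640 with 10% dialyzed FCS and 20 nM leucovorin, seeding SW480 at 8000 and MCF-7 at 10000 cells/well. After 24 h at 37 °C and 5% CO₂, drug diluted in leucovorin-free medium was added to triplicate wells for 96 h. Growth was read by MTT reduction (1 h), followed by DMSO solubilization and absorbance.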

Manca = assay: Compound was evaluated for inhibition of tumor cell growth in Manca human lymphoma cell line; assay type: functional, cell-based; details: read-out: I50
[2] = It is the ratio of relative maximum velocity to that of apparent kinetic constant
MOLT-4 = assay: Compound was evaluated for inhibition of MTX influx into MOLT-4 cells; assay type: functional, cell-based; details: Homo sapiens, read-out: I50
In short: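 MOLT-4 cells were grown in folate-free RPMI-1640 with 10% dialyzed FCS and 20 nM leucovorin, then resuspended in pH 7.4 Tris/bicarbonate buffer with 10 mM DTT at 37 °C. Test compound was added with TLC-purified ³H-MTX at t = 0. Timed aliquots were spun through 1-bromododecane, and pellets were NaOH-extracted and scintillation counted. Rates came from 4–5 linear points at ≤10 min.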

MCF7 = assay: Compound was evaluated for inhibition of tumor cell growth in MCF-7 cell line; assay type: functional, cell-based; details: Homo sapiens, read-out: I50; in short: as §1
Thymidylate synthase [3] = target: Thymidylate synthase (Escherichia coli, UniProt C3SWJ7); assay: Compound was evaluated for the inhibition of Escherichia coli Thymidylate Synthase; details: read-out: I50
Chain of Thymidylate synthase (Escherichia coli, UniProt C3SWJ7) (C3SWJ7 whole entry): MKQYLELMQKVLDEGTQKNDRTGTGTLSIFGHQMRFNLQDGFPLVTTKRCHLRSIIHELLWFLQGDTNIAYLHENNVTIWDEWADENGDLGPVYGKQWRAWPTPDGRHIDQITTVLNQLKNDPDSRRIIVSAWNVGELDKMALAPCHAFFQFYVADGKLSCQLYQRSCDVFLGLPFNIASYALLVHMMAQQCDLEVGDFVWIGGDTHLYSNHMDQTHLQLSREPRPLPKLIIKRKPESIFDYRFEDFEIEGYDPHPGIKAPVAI

[4] = substrate: C#CCN(Cc1ccc(C(=O)NC(CCC(=O)O)C(=O)O)cc1)Cc1ccc2nc(C)nc(O)c2c1; assay: Relative maximum velocity of Folyl-polyglutamate synthase (relative to control of 50 uM aminopterin); details: Sus scrofa
In short: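 Substrate activity was measured with partially purified hog liver FPGS, following an earlier published method. Vmax is expressed relative to a control of 50 μM aminopterin that was run in every experiment. Where activity was weak, relative velocity was reported at 200 μM substrate.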

Chain of Thymidylate synthase (Homo sapiens, UniProt P04818) (P04818 whole entry): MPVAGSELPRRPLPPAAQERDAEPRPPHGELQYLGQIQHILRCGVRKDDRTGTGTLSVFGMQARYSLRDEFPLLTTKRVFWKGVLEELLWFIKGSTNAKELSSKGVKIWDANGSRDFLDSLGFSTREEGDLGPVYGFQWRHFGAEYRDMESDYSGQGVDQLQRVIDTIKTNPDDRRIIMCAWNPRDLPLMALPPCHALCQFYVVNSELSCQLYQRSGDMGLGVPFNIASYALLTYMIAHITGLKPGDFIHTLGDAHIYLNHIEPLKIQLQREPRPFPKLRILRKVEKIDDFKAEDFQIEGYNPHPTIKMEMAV

Molecule | IC50 (Thymidylate synthase [1]) [µM] | IC50 (SW480) [µM] | IC50 (Manca) [µM] | Ratio [2] | IC50 (MOLT-4) [µM] | IC50 (MCF7) [µM] | IC50 (Thymidylate synthase [3]) [µM] | Vmax [4] [%]
C#CCN(Cc1ccc(C(=O)NC(CCC(=O)O)C(=O)O)cc1)Cc1ccc2c(c1)C(=O)CC(C)=N2 (stereo unspecified) | 1.4 | > 50 | > 600 |  |  |  |  | 
C#CCN(Cc1ccc(C(=O)NC(CCC(=O)O)C(=O)O)cc1)Cc1ccc2ccnc(O)c2c1 (stereo unspecified) | 0.74 | > 100 | 9 | 0.38 | 4.5 | 22 |  | 
C#CCN(Cc1ccc2c(c1)C(=O)N[C@H](C)N2)c1ccc(C(=O)NC(CCC(=O)O)C(=O)O)cc1 (stereo partly specified) | 0.43 | 0.6 |  |  |  |  | 1.5 | 
C#CCN(Cc1ccc2c(c1)C(=O)C[C@H](C)N2)c1ccc(C(=O)NC(CCC(=O)O)C(=O)O)cc1 (stereo partly specified) | 24 | > 100 |  |  | 4.5 | > 100 | 1.88 | 
C#CCN(Cc1ccc(C(=O)NC(CCC(=O)O)C(=O)O)cc1)Cc1ccc2nc(C)nc(O)c2c1 (stereo unspecified) | 83 | > 100 |  | 2.01 | 7 | > 100 | 515 | 
C#CCN(Cc1ccc2nc(C)nc(O)c2c1)c1ccc(C(=O)NC(CCC(=O)O)C(=O)O)cc1 (stereo unspecified) | 0.01 | 0.05 | 0.013 | 1.33 | 1.5 | 0.007 | 0.045 | 
CN(Cc1cnc2nc(N)nc(N)c2n1)c1ccc(C(=O)N[C@@H](CCC(=O)O)C(=O)O)cc1 [METHOTREXATE] |  |  |  |  | 1.4 |  |  | 
Nc1nc(O)c2c(n1)NCC(CNc1ccc(C(=O)N[C@@H](CCC(=O)O)C(=O)O)cc1)N2 (stereo partly specified) |  |  |  | 32.1 |  |  |  | 
C#CCN(Cc1ccc(C(=O)NC(CCC(=O)O)C(=O)O)cc1)Cc1ccc2nc(N)nc(O)c2c1 (stereo unspecified) | 31 | > 100 | > 80 | 1.9 |  | > 100 | 201 | 
Nc1nc(=O)c2nc(CNc3ccc(C(=O)N[C@@H](CCC(=O)O)C(=O)O)cc3)cnc2[nH]1 [FOLIC ACID] |  |  |  | 0.77 | > 100 |  |  | 
C#CCN(Cc1ccc2[nH]c(N)nc(=O)c2c1)c1ccc(C(=O)NC(CCC(=O)O)C(=O)O)cc1 (stereo unspecified) |  | 0.8 | 0.56 |  | 28 | 0.8 |  | 
Nc1nc(=O)c2c([nH]1)NCC(CNc1ccc(C(=O)N[C@H](CCC(=O)O)C(=O)O)cc1)N2C=O (stereo partly specified) |  |  |  |  | 3.5 |  |  | 
Folylpolyglutamate synthase, mitochondrial (Homo sapiens), Q05932 (protein) MSRARSHLRAALFLAAASARGITTQVAARRGLSAWPVPQEPSMEYQDAVRMLNTLQTNAGYLEQVKRQRGDPQTQLEAMELYLARSGLQVEDLDRLNIIHVTGTKGKGSTCAFTECILRSYGLKTGFFSSPHLVQVRERIRINGQPISPELFTKYFWRLYHRLEETKDGSCVSMPPYFRFLTLMAFHVFLQEKVDLAVVEVGIGGAYDCTNIIRKPVVCGVSSLGIDHTSLLGDTVEKIAWQKGGIFKQGVPAFTVLQPEGPLAVLRDRAQQISCPLYLCPMLEALEEGGPPLTLGLEGEHQRSNAALALQLAHCWLQRQDRHGAGEPKASRPGLLWQLPLAPVFQPTSHMRLGLRNTEWPGRTQVLRRGPLTWYLDGAHTASSAQACVRWFRQALQGRERPSGGPEVRVLLFNATGDRDPAALLKLLQPCQFDYAVFCPNLTEVSSTGNADQQNFTVTLDQVLLRCLEHQQHWNHLDEEQASPDLWSAPSPEPGGSASLLLAPHPPHTCSASSLVFSCISHALQWISQGRDPIFQPPSPPKGLLTHPVAHSGASILREAAAIHVLVTGSLHLVGGVLKLLEPALSQ |  |  |  |  |  |  |  | 138
